In the RNAGym collection of RNA variant scans (doi:10.1126/science.aae0568):
Variants at the floor of the assay were thinned out.

B1: tRNA (parent)
chain: GUUCCGUUGGCGUAAUGGUAACGCGUCUCCCUCCUAAGGAGAAGACUGCGGGUUCGAGUCCCGUACGGAACG

Variants of: B1
Experiment: yeast fitness relative to wild type (ratio to wild type); higher = fitter; tRNA-Arg(CCU), competitive growth, 37 C, YPD
Method in brief: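 A pool of Saccharomyces cerevisiae strains, each with a tRNA-Arg(CCU) gene variant at the native genomic locus, was competed in YPD at 37°C for 24 hours across six parallel replicates. The variants had been chemically synthesised at a 3% per-site mutation rate over 69 sites, and gene amplicons before and after competition were read by 100-nucleotide paired-end sequencing. Darwinian fitness relative to wild type rested on changes in genotype frequencies. Genotypes required ≥ 100 starting reads, and estimates < 0.5 were set to 0.5.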

Point of comparison: GUUCCGUUGGCGUAAUGGUAAUCAGUCUCCCUCCUAAGGAGAAGACUGUGGGUUCGAGUCCUGUACGGCACG, yeast fitness 0.683. Against it:
- GUUCCGUUGGCGUAAUGCUAACGCGUCUCCCUCCUAAGCAGAAGACUGCGGGUUCGAGUCCCGUACGGAACG — the same, 0.683
- GCUCCGUUGGCGUAAUGGUAACGCGUCUCCCUCCUAAGGAGAAGACUGGGGGUUUGAGUCCCGUACGGAACG — lower, 0.573
- GUUUGGUUGGCGUAAUGGUAACGCGUCUCCCUCCUACGGAGAAGACUGCGGGUUCGAAUCCUGUACGGAACG — lower, ≤ 0.5
- GUUCCGUUGGCGUAAUGGUAACGCGUCUCCCUCCUAAGGUGAAGACAGCGGGUUCGAAUCCCGUACGGAACG — lower, ≤ 0.5
- GUUCCGUUGGCGUAAUGGUCACGCGUCUCACUCCUAAGGAGAAGACUGCGGGUUCGAGUCCCGUACGGAGCG — lower, 0.588
- GUUCCGUUGGCGUUAUGGUAUCGCGUCUCCCUCCUAAGGAGAAGACUGUGGGUUCGAGUCCCGUACCGAACG — lower, ≤ 0.5
- GUUCCGUUGGCGUAAUGGUAACGCGUCUCCCUCUUAAGGGGAGGACUGCGGGUUCGAGUCCAGUACGGCACG — lower, ≤ 0.5
- GUUCCGUUGGCGUAAUGGUAACGCGUCUCCCUCUUAAGGAGAAGACUGCGGGUUCGAGUCCCGUACCGAACG — higher, 0.723
- GUUCGGUUGGGAUAAUGGUAACGCGUCUCCCUCCUACGGAGAAGACUGCAGGUUCGAGUCCCGUACGGAACG — lower, 0.533
- GUUCCGUUGGCGUAAUGGUAAGGCGUCUCCCUCCUAAGGAGAAGCCUGCGGGUUCGAGUCCCGUCCGGAACG — lower, ≤ 0.5
- GUUUCGUUGGCGUAAAGGUAACGCGUCUCCCUCCUAUGGAGAAGACUGCGGGUUGGAGUCCCGUACGGAACG — lower, ≤ 0.5
- GUUCGGUUGGCGUAAUCGUCUCGCGUUUCCCUGCUAAGGAGAAGACUGCGGGUUCGAGUCCCGUACGGAACG — lower, ≤ 0.5
- GUUCCGUUCGCGUAAUGGUAACGCGUCUCCCUCCUAAGGAGAAGACGGCGGGUUCGAGUCCCGUACGGAACG — lower, 0.595
- GUUCCGUUGGCGUAAUGGUAACGCGUCUCCCUCCUAAGGGGAUGACUGCGGGUUGGAGUCCCGUACGGAACG — lower, 0.535
- GUUCCGUUGGCGUAAUGGUAACGGGUCUCCCUCCUAAGGAGACGACUACGGGUUCGAAUCCCGUACGCAACG — lower, ≤ 0.5
- GUUCCGUUGGCGCAAUGGUAACGCGUCUCCCUCCUAAGGAGAAGACUGCGGGUUCCAGUCCCGUACGGAACG — lower, 0.549
- GUUCCGUUCGCGUAAUGGUAACGUGUCUCCCUCCUACGGAGAAGACUGCGGGUUCGAGUCGCGUACGGAACG — lower, ≤ 0.5
- GUUCCGUUGGCGUAAUCGUAACGCGUCUACCUCCUAAGGAGAAGAUUGCGGGUUCGAGUCCCGUACGGAACG — higher, 0.867
- GUUCCGUUGGCGUUAUGGUAACGCGUCUCCCUCCUAAGGAGAAGACUCCGGGUUCGAGUCCCGUACGGACCG — lower, ≤ 0.5
- GUUCCGUUGGCGCAAUGGUAACGCGUCUCCCUCCUAAAGAGAAGACUGCGGGUUCGAGUCCCGUACGGAACG — higher, 0.708
- GUUCCGUUGGCCUAAUGGUAACGCGUCUCCAUCCUAAGGAGAAGACUGCGGGUUCGAGUCCCGUACGGAACG — higher, 0.774
- GUUCCGUUGGCGUAAUGGUAACGCGUCGCCCUCUUAAAGAGAAGACUGCGGGUUCGAGUCCCGUACGGAACG — lower, ≤ 0.5
- GUUCCGUUGGCGUAAUGGUGACGCGUCUCCCUCCUAAGGCGUCGACUACGGGUUCGAGUCACGUACGGUACG — lower, ≤ 0.5
- GUUCCGUUGGCGUAAUGGUAAUGCGUCUCCCUCCUAAGGAGAAGACUGGGGGAUCGAGUCCCCUACGGAACG — lower, 0.609
- GUUCCGGUGGCGUAAUGGUAACGCGUCUCCCUACUAAGGAGAAGACUGCGGGUUCGAGUCCCGUACGGGACG — lower, 0.598
- GUUCCGUUGGCGUAAUGGAAACGUGUCUCCCUUCUAAGGAGAAGACUGUGGGUUCGAGUCCCGUACGGAACG — lower, ≤ 0.5
- GUUCCGUUGCCGUAAUGAUAAUGCGUCUCCCUCCUAAGGAGAAGACUGCGGGUUCGAGUCCCAUACGGAACG — lower, ≤ 0.5
- GUUCCGUUGGCGUACUGGUAACGCGUCUCCCCCCUAAGGAGAAGACUGCGGGUUCGAGUCCCGUACGGAACG — higher, 0.767
- GUUCGGUUGGCGUUACGCUAACGCGUCUCCCACCUAAGGAGAAGACUGCGGGUUCGAGUCCCGUACGGAACG — lower, 0.556
- GUUCCGUUGGCGUAAUGGUAACGCGUCUACCUCCUAAGGAGAAGAUUGCGGGUUCGGGUCCCGUACGGAACG — lower, ≤ 0.5
- GUUCCGUGGGCGUAAUGGUAACGCGUCUCCCUCCUAGGGAGAAGACUGCGGGUUUGAGUCCCGUACGGAACG — lower, ≤ 0.5
- GUUCCGUUGGCGUAAUGGUAUCGCGUCUCCCUCCUAAGGAGAAGGCUGCGGGUUCGAGUCCGGUACGGAACG — higher, 0.996
- GUUCCGUUGGCGUAAUGGUAACGCGUCUCCCUCCUAAGGAGAAGAAUGCGGGUUCGAGUCCAGUACGGAACG — higher, 0.805
- GUUCCGUUGGCGUCGUGGUAACCCGUCUCCCUCCUAAGGAGAAGACUGCGGGUUCGCGUCCCGUACGGAACG — lower, ≤ 0.5
- GUUCCGUUGGCGUAAUGGUACCGCGUCUCCCUCCUAAGGAGAAGACUGCGGGUUCGAGUCCCGUUCAGAACG — lower, 0.543
- GUUCCGUUGGCGUAAUGGAAACGCGUCUCGCUCCUAAGGCGAAGACUGCGGGUUCGAGUCCCGUACCGAACG — lower, ≤ 0.5
- GUUCCGUUGGGGUAAUGGUAACGCGUCUCCCUCCUAAGGAGAUGACAGCGGGUUCGAGUCCCGUUCCGAACG — lower, ≤ 0.5
- GUUCCGUUGGCGUAAUGGUAACGCGUCUCCCUUCUAAGGAGAAGACUGCGGGUUCGAGACCCGUACGGAGCG — lower, ≤ 0.5
- GGUCCGUUGGCGUAAUGGUAAUGGGUCUCCCUCCUAAGGAGAAGACUGCGCGUUCGAGUUCCGUACAGAACG — lower, ≤ 0.5
- GUUCCGGUGGCGUAAUGGUAACGCGUCUGCCUCCUAAGGAGAAGACUGCGGCUUCGUGUCCCGUACGGAACG — lower, ≤ 0.5
- GUUCCGUUGGCGUAAUGGUAACGCGUCUCCGUCCUAAGGAGAAGACUGCGCGUUCAAGUCCCGAACGGAACG — lower, ≤ 0.5
- GAUCCAUUGGGGUAAUGGUAACGCGUCGCCCUCGUAAGGAGAACACUGCGGGUUCGAGUCGCGUACGGAACG — lower, ≤ 0.5
- GAUCCGUUGGCGUAGUGGUAACGCGUCUCCGUCCUAAGGUGAAGACUGCGGGUUCGAGUGCCGUACAGAACG — lower, ≤ 0.5
- GUUCCGUUGGCGUAAUGGUAACGCGUCUCCCUCCUAAGGGGAAGACUGUGGGUUCGAGUCCCGUACAGAACG — lower, ≤ 0.5
- GUUCCGUUGCCGUAAUGGUAACGCGUUUCCCUCCUAAAGAGAAGAGUGCGGGUUCGAGUCCCGUACGGAACG — lower, 0.57
- GUUCCGUUGGCGUAAUGGUAACGCGUCUGCGUCCUAAGGAGAAGACUGCGGGUUCGAGUCCCGUACGGAACG — higher, 0.695
- GUUCCGUUGGCGUAAUGGUAACGGGUCUCCCUGCUAAGGAGAAGACUGCGGGUUCGAGUACCAUACGGAACG — lower, ≤ 0.5
- GUUCCGACAGCGUAAUGGUAACGCGUCUCCCGCCUAAGGAGUAGACUGCGGGUUCGAGUCCCGUACGGAACG — lower, 0.561
- GUUCCGUUGGCGUAAUGGUAACGCGUCUCCGUCCAAAGGAGAAGACUGCGGGUUCGAGUCCCGUACGGAACG — lower, 0.659
- GUUCCGUUGGCAUAAUGGUAACGCGUUUCCCUCCUAAGGAGAAGACUGCGCGUUCGUGUCCCGUACGGAACG — lower, 0.534
- GUUCGGUUGGCGUAAUGGUAACGCGUCUUCCUCCUAAGGAGAAGACUGCGGGUUCGAGUCCCGUACGGAACG — higher, 0.793
- GUUCCGUUGGCGUAAUGGUAACGCGUCUCCCUCCUAAGGAGAAGACUGCCAGUUUGAGUCCCGUACGGAACG — lower, 0.549
- GUUCCGUUGGCGAAAUGGUCACGCGUCUCCCUCCUAAGGAGAAGAUUGCGGGUUCGAGUCCCGUACGGAUCG — lower, 0.589
- GAUCCGUUGGCGUAAAGGUAACGCGUCUCCCUCCUAAGGAGAAGACUGAAGGUUCGAGUCCCGUACGCAACG — lower, ≤ 0.5
- GUUCCGUUGGGGUAAUGGUAACGCGUUUCCCUGCUAAGGAGAAGACUGCGGGUUCGAGUCCCGUCCGGAACG — lower, ≤ 0.5
- GUACCGUUGGCGUAAAGGUAAUGCGUCUCCCUCCACAUGAGAAGACUCCGGGUUCGAGUCCCGUACGGAACG — lower, ≤ 0.5
- GUUCCGUUCGCGUAAUGGUAACGCGUUUCCCUCCUAAGGAGUAGACUGCGGGUUCGAGUCCCCUACGGAACG — lower, ≤ 0.5
- GUUCCGUUGGCGUAAUGGUAACGCGUCUCCCUCCUAAGGAGAAGACUGAUGGUUCGAGUCCCGUACGGAACG — higher, 0.694
- GUUCCGUUGGCGUUAUGGUAACGCGUCUCCCUCCUAUGGAGAAGACUGCGGGUUCGAGUCCGGUACGGAUCG — lower, ≤ 0.5
- GUUCCGUUGGCGUAAUGGUAACGCGUCUCCCUCCUAAGGAGAAGAGUGUGGGUUCGAGUCCCGUACGGUACG — higher, 1.04
- GUUCCGUUGGCGUAAUGGUAACGCGUCACCCUCCUAAGGAGAAAACUGCAGGUUCGGGUCCCGUACGCAACG — lower, ≤ 0.5
- GUUCCGUUGGCGUAAUGGUAACGCGUCUCCCUCCUAAGGGGAAGAGUGCGGGUUCGAGUCCCGUACGGAACG — higher, 0.998
- GUUCCGUUGGCGUAAUGGUAACAGGUCUUCCUCCUAAGGAAAAGACUGCGGGUUCGAGUCCCGUACGGAACG — lower, ≤ 0.5
- GUUCCGUUGGCGUAAUGGUAAGGCGUCUCCUUCCUAAGGAGAAGAUUGCGGGUUCGAGUCCCGUACGGUACG — lower, 0.526
- GUUCCGUUGACGUAAUGGUAACGCGUCUCCCUCCUAAGGAGAAGACUGCGGGUUGGAAUCCCGUACGGAACG — lower, ≤ 0.5
- GUUCCGUUGGCGUAAUAGGAACGCGUCUCCCUCCUAGGGAGAAGACUGCGGGUUCGAGUCCCGUAUGGUACG — lower, 0.562
- GUUCCGUUGGCGUACUGGUAACGCGUAUCCCUUAUAAGGAGAAGACUGCGGGUUCGAGUCUCGUACGGAACG — lower, 0.509
- GUUCCGUUGGCCUAAUGGUAACGCGUCUCCCUCCUAAGGAGUAGAUUGCGGGUUGGAGUCCCGUACGGAACG — lower, ≤ 0.5
- GUUCUGUUGGCGUAAUGGUGACGCGUCUCCGUCCUAAGGAGAAGACCCCGGGUUCGAGUCCCGUACGGAACG — lower, ≤ 0.5
- GUUCCGUUGGCGUAAUGGUCACGCGUCUCCCUCCUAGGGAGAAGACUGCGGGUUCGAGUCCCGUACGGAACG — higher, 0.704
- GUUCCGUUGGCGUAAUGGUAACGCGUCUCCCUCCUAAGGAGAAGACUGCGGGUUAGAGUCCCGUAAGGAACG — lower, 0.541
- GUUCCGUUGGCGUAAUGGUAACGCGUCUCCCUCCUAAGGAGAACAAUGCGGGUUCGAGUCCCGUACGGAACG — higher, 1.01
- GUUCCGUUGGCGUAAUGGUAACGCGUCUCCCUCCUAGGGAGAAGACUGGGGGUUCGAGUCCCGUACGGAACG — higher, 0.788
- GUUCCGUUGGCGUAAUGGUAACGCGUUUCCCUCCUAAGGAGAAGACUGCGCGUUAGAGUCCCGUAUGGAACG — lower, 0.53
